# Data published in ChEMBL document CHEMBL4513216, “Probing the Open Global Health Chemical Diversity Library for Multistage-Active Starting Points for Next-Generation Antimalarials” (ACS Infect Dis, 2020).
# Experiment: Toxicity liver stage against HepG2, at 10uM
# Type: cell-based
# Parameters: test concentration 10 uM, cell line HepG2-A16-CD81EGFP
# Conditions: human, HepG2-A16-CD81EGFP cells; read-out: INHIBITION
# How it was run: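 Uninfected HepG2-A16-CD81EGFP cells, 3 × 10^3 per well, 1536-well, plated on prespotted compound at 10 μM final, parasite-free screening media added to match infected plates; puromycin 10 μM positive, DMSO 0.5% negative; run in parallel with 48 h PbLuc assay at 37 °C, 5% CO2; viability by CellTiter-Glo luminescence, normalized to controls.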
row,Compound,cytotoxicity at 10 µM
1,O=C(NCCn1ccnc1)NCC(c1ccco1)N1CCCCC1 (stereo not given),3.44%
2,COc1cccc(-n2ccc3nc(N4CCCC4)ncc3c2=O)c1,5.92%
3,CNc1nc(C(=O)N2CCCC(CO)(CCCOC)C2)cs1 (stereo not given),7.43%
4,Cc1csc(N2CCCN(C(=O)C(C)n3cncn3)CC2)n1 (stereo not given),-3.6%
5,COc1cc(OC)c(CNC(=O)NCC(=O)N(C)C)c(OC)c1,3.27%
6,Cc1cc(C)n(CC(C)NC(=O)C2(c3ccc(F)cc3)CC2)n1 (stereo not given),11.5%
7,CCOC[C@@H]1CC[C@H]2[C@H](CCN2C(=O)c2cnccn2)O1,-10.6%
8,Cc1cnn(C2CCCN(C(=O)c3cn4cccnc4n3)C2)c1 (stereo not given),-11.4%
9,COc1ccccc1OCCNC(=O)N1CCC(n2cncn2)CC1,1.67%
10,Cc1cc(C)n(CC2CCCN2C(=O)CCc2ccncc2)n1 (stereo not given),-14.4%
11,CCCn1cc(NC(=O)c2ccncc2)ccc1=O,-8.44%
12,Cc1ccc(N(C)[C@@H]2CC[C@@H]3CN(C(=O)C4CCOCC4)C[C@@H]32)nn1,-4.43%
13,Cn1cc(C(=O)N2C[C@@H]3CN(S(C)(=O)=O)CCO[C@@H]3C2)cn1,8.9%
14,O=C(CCCc1ccccc1)Nc1cnc(N2CCOCC2)nc1,-13.9%
15,CCc1ncc(C(=O)N2CCCOC(Cn3cccn3)C2)cn1 (stereo not given),-0.95%
16,O=C(NCc1ccccc1CN1CCCCC1)Nc1nncs1,0.513%
17,CC(=O)N1C[C@H]2CC[C@@H](C1)N(C(=O)CCc1n[nH]c3c1CCCC3)C2,10.3%
18,c1ccc2c(c1)cnn2CCCNC1CCOC2(CCOCC2)C1 (stereo not given),-7.35%
19,CCC1=N[C@@]2(CC[C@@H]3CN(C(=O)NCC(C)C)C[C@@H]32)C(=O)N1CCOC,10.3%
20,O=c1c2cn[nH]c2nc(SCCN2CCOCC2)n1-c1ccccc1,0.219%
21,CCN1CCC(CNC(=O)Nc2cnn(CC(N)=O)c2)C1 (stereo not given),1.1%
22,O=C(Nc1nccs1)NC1CCN(Cc2ccccn2)CC1,-5.72%

row,Compound,cytotoxicity at 10 µM
1,Cc1cc(C)n(CCNC(=O)c2ncc[nH]2)c(=O)n1,2.84%
2,COc1cccc2c1N(Cc1nc3c(cnn3C)c(=O)[nH]1)CCC2,-4.15%
3,Cc1ccc(CCC(=O)N(C)CCN2CCOCC2)c(C)c1,-4.51%
4,CCc1nnc2n1CCN(C(=O)c1cnc3c(cnn3C(C)C)c1)C2,-7.58%
5,COCCn1cc(NCc2cccc3cn[nH]c23)cn1,-3.31%
6,COCc1nc(C(=O)N2CCCC(n3ccnc3)C2)cs1 (stereo not given),-2.12%
7,c1ncn(CC2CCCN(Cc3nc(C4CC4)no3)C2)n1 (stereo not given),-12.9%
8,Cc1cc(NC2CCCN(Cc3ccc(F)cc3)C2)n2nc(C)cc2n1 (stereo not given),0.0152%
9,CCc1noc(C2CCCCN2C(=O)c2cccnc2)n1 (stereo not given),8.52%
10,CC(C(=O)Nc1ccon1)n1ccc(C(F)(F)F)n1 (stereo not given),5.15%
11,O=C(NCC1CC2(CO1)CN(c1nncs1)C2)C1CCC1 (stereo not given),-103%
12,O=S(=O)(NCCNc1ccc(-n2cccc2)nn1)c1ccccc1,-0.426%
13,Cc1nc(CSCCC(=O)Nc2cccc(N3CCNC3=O)c2)cs1,5.31%
14,CC(C)c1nccn1C1CCCN(C(=O)c2cnn(C)c2C2CC2)C1 (stereo not given),-5.5%
15,CS(=O)(=O)NCC1CCCN(C(=O)Nc2ccccc2F)C1 (stereo not given),-145%
16,OCCN1CCCCC1C1OCCO1 (stereo not given),6.66%
17,CCc1nnc(CN(C)Cc2cccc(C(=O)Nc3nccs3)c2)o1,-2.97%
18,CN(Cc1ccccc1)C(=O)CSc1ccc2c(c1)OCCO2,-9.48%
19,Cc1nc(C2CCNCC2)cc(N(C)CCc2cn[nH]c2)n1,-1.54%
20,COc1cccc(C(=O)N2CCN(C(=O)CCn3ccnc3)CC2)c1,10.3%
21,Cn1c(CNc2c(F)cccc2-n2cccn2)cc(=O)n(C)c1=O,-7.79%
22,Cc1cc(C(C)NC(=O)c2ccc(O)nc2)c(C)o1 (stereo not given),-1.85%

row,Compound,cytotoxicity at 10 µM
1,CC(C)CN1CCC(C(=O)Nc2cc(C(F)(F)F)c[nH]c2=O)CC1,-11.3%
2,CCOC(=O)N1CCN(c2nc(C)ncc2CC)CC1,-61.2%
3,N#Cc1ccc(N2CCCC3(CCC(=O)N3CC3CC3)CC2)nc1 (stereo not given),-125%
4,CC(c1nnc(-c2ccccc2)o1)N1CCC(Nc2ccccc2)CC1 (stereo not given),5.1%
5,CNC(=O)N1CCc2cc(C(=O)NCC3CC3)c(NC(C)C)nc2CC1,2.02%
6,Cc1ccccc1OCCCC(=O)NC(C)c1nnc2n1CCC2 (stereo not given),-11.5%
7,COCCn1cc(C(=O)N2CCCC2c2noc(C)n2)ccc1=O (stereo not given),-9.8%
8,COc1ncccc1CNC(=O)NCc1ccco1,-12.8%
9,O=C(N1CCCC1)N1CCCC(c2nccn2Cc2ccncc2)C1 (stereo not given),8.2%
10,COc1cccc([S+]([O-])CC(=O)NCc2cc(F)cc(F)c2)c1 (stereo not given),-0.491%
11,OC(CNC1CCOCC1)c1ccc(Cl)c(F)c1 (stereo not given),-1.12%
12,C[C@@H]1C[C@@H]2CCN(Cc3nccs3)C[C@H]2O1,-3.15%
13,CC1CN(C2CCN(Cc3nccn3CC(F)(F)F)CC2)CCO1 (stereo not given),-1.32%
14,Cn1cccc1CNCc1nnc2n1CCCC2C(F)(F)F (stereo not given),-7.53%
15,Cc1cccnc1NC(=O)C1CCN(C(C)C(=O)NC(C)(C)C)CC1 (stereo not given),3.15%
16,Cc1ccc(CN2CCOC3(CCN(C(=O)C4CC=CC4)CC3)C2)cc1,15.5%
17,CS(=O)(=O)c1ccc(C(=O)NCc2nc3cc(F)ccc3[nH]2)cc1,-3.34%
18,O=C(Cc1ccccn1)N1CCC(O)(Cn2ccc3ccncc32)CC1,-5.24%
19,CCN(Cc1csc(CS(C)(=O)=O)n1)c1cccc(CO)c1,-10%
20,CSc1cc(CNC(=O)CCOc2ccccc2C)ccn1,6.72%
21,Cc1cccc(CN2C[C@@H]3CN(Cc4ccoc4)CCO[C@@H]3C2)n1,6.53%
22,Cc1nc(CN2CCOCC3(CCN(c4cnccn4)CC3)C2)cs1,7.37%

row,Compound,cytotoxicity at 10 µM
1,CN(CCO)Cc1nnc(C2CCN(C(=O)C(C)(C)C)CC2)n1C,22.6%
2,CCC(=O)N1CCC2(COCc3cnc(NCc4ccco4)nc32)C1 (stereo not given),-12.9%
3,O=C(O)C1(n2cccn2)CCN(Cc2nc(-c3ccccc3)no2)CC1,6.74%
4,Cc1cc(C)cc(N2CCN(Cc3cccc(CCN)c3)CC2=O)c1,3.32%
5,O=C(CCn1cccn1)NCC(c1cccs1)N1CCOCC1 (stereo not given),-2.49%
6,O=C([C@H]1C[C@H]2OCC[C@H]2N(Cc2ccccn2)C1)N1CCCCO1,-73.3%
7,CO[C@@H]1CCN(C(=O)Cc2ccsc2)[C@H]1Cc1cccnc1,6.9%
8,CO[C@@H]1CC[C@H]2[C@H]1OCCN2CCOCc1ccccc1,-114%
9,CSC(C)(C)CNC(=O)NC1CCN(C)CC1,18.9%
10,O=C(c1nc(=O)[nH]c2ccccc12)N1CCCC2(CCNC2)C1 (stereo not given),-3.64%
11,CN1CCN(C[C@H]2CN3CC[C@H]2C[C@@H]3CNC(=O)c2ccco2)CC1,-6.35%
12,O=C(O)C1(Cc2cccc(-c3ccc(F)cc3)c2)CCOCC1,-24.1%
13,O=C(N1CCCC1)N1CCN(CC2CC2)c2ncccc2C1,6.51%
14,c1cnn(CC2CN(Cc3nc(-c4ccsc4)no3)CCO2)c1 (stereo not given),-8.06%
15,Cc1cc(C)n(CC2CN(Cc3nc4ccccc4s3)CCO2)n1 (stereo not given),3.93%
16,CN1CCN(S(=O)(=O)c2cccnc2)c2cnccc21,-0.376%
17,CCOc1ncccc1C(=O)NC1CC(=O)N(CC(F)(F)F)C1 (stereo not given),4.43%
18,Nc1cc(-c2cccc3ccnn23)ccn1,0.858%
19,CC(NC(=O)Nc1ccccc1CN1CCOCC1)c1nnc(N)s1 (stereo not given),4.84%
20,COCC1CN(Cc2ccoc2)Cc2nn(CC3CC3)cc21 (stereo not given),-2.24%
21,Cc1ccoc1C(=O)N1C[C@@H](OCC2CC2)[C@H]2OCCC[C@H]21,5.86%
22,O=C(NCC(F)(F)F)c1ccncc1,-19%

row,Compound,cytotoxicity at 10 µM
1,CSc1ccc(CCN2CCN([C@H]3CCCC[C@@H]3O)CC2)cc1,-3.38%
2,CCc1nc(CN2CCCN(C(=O)C3CCOC3)CC2)cs1 (stereo not given),3.09%
3,CN(CCn1cncc1-c1cnc(N2CCOCC2)nc1)C1CCCC1,7.25%
4,CCCc1noc(-c2ccc(-n3ncc(C(=O)O)c3C)nc2)n1,-1.4%
5,Cc1cc(N)cc(C2CN(Cc3cc[nH]n3)CCO2)n1 (stereo not given),-29.1%
6,CCn1nc2nc(SCC(=O)O)cc(C(F)F)c2c1C,-3.78%
7,CCCn1ccnc1-c1cccc(NC2CCOC2)c1 (stereo not given),-3.1%
8,O=C(CC1CC1)N1C[C@@H](O)[C@H](N2CCN(c3ccccc3)CC2)C1,-0.38%
9,Cc1ccnc(NC(=O)CSCc2cccnc2)c1,-42.2%
10,Cc1cnn(CCNCC(=O)NC(C)c2ccc3c(c2)OCCO3)c1 (stereo not given),-1.58%
11,Cc1noc(C(C)Nc2ccc3oc(=O)[nH]c3c2)n1 (stereo not given),-2.27%
12,COc1ccc(CN(C)Cc2c(C)noc2C)c(Cl)c1OC,-1.22%
13,O=C(C1CCOCC1)N1C[C@@H](F)[C@@H](OCc2nc3cc(F)ccc3[nH]2)C1,-9.9%
14,Clc1ccc2cccnc2c1CN1CCCC(Cn2cncn2)C1 (stereo not given),8.38%
15,CN(C)c1nc2c(c(N3CCc4ccccc4C3)n1)CCNC2,10.9%
16,CC(C)c1nnc(CN2CCCC(Cn3cncn3)C2)o1 (stereo not given),-3.39%
17,CCc1cnc2c(c1Nc1ccc(C)c(F)c1)c(=O)n(C)c(=O)n2C,-2.5%
18,O=C(c1cc2c(Cl)cccc2[nH]1)N1CCN(CCc2ccccn2)CC1,3.07%
19,CC1CN(Cc2nc(Cc3ccccc3F)no2)CCN1C (stereo not given),-7.44%
20,O=C(C1CCOCC1)N1CCO[C@H]2[C@H](Oc3cccnc3)CC[C@@H]21,2.03%
21,N[C@@H]1CCN(Cc2ccccc2CS(=O)(=O)c2ccccc2)C[C@H]1O,-2.58%
22,CC1(C)COCCN1C(=O)CCc1nc(-c2ccncc2)no1,-6.61%
